This is an account of results in ChEMBL document CHEMBL4371014, “Novel Allosteric Ligands of γ-Aminobutyric Acid Transporter 1 (GAT1) by MS Based Screening of Pseudostatic Hydrazone Libraries” (J Med Chem, 2018).

Some results are limits rather than exact numbers.

The target of the assay is Sodium- and chloride-dependent GABA transporter 1 (Mus musculus) (UniProt P31648). As to the kind of experiment: Inhibition of NO711 binding to mouse GAT1 expressed in HEK293 cell membranes assessed as residual binding at 1 uM preincubated for 4 hrs followed by NO711 addition and measured after 40 mins by LC-ESI-MS/MS analysis relative to control. The essentials: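 Single hydrazones formed in situ in the presence of mouse GAT1 from one aldehyde (1.0 µM) and hydrazine (200 µM). Formation ran 4 h, then NO711 MS marker was added for 40 min. Specifically bound NO711 was freed from the target and quantified by LC-ESI-MS/MS. Results are % remaining specific binding, means±SD of four replicates.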
For `O=C(O)[C@H]1CNC[C@@H](CN/N=C/c2cc(Br)co2)C1` (racemic), the Activity came out at 53%.
Regarding `O=C(O)[C@H]1CNC[C@@H](CN/N=C/c2cccc(Oc3ccccc3)c2)C1` (racemic), the Activity was determined as 46%.
Turning to `O=C(O)[C@H]1CNC[C@@H](CN/N=C/c2ccc[nH]2)C1` (racemic), the Activity was found to be 89%.
For the compound `O=C(O)[C@H]1CNC[C@@H](CN/N=C/c2ccc(-c3ccccc3OC(F)(F)F)o2)C1` (racemic), the Activity was 66%.
Consider `O=C(O)[C@H]1CNC[C@@H](CN/N=C/c2cccc(-c3ccc(Cl)cc3)c2)C1` (racemic), for which the Activity came to 52%.
Then `O=Cc1ccc2ccccc2n1`, with 114%.
Regarding `O=Cc1ccc(-c2cc(C(F)(F)F)ccc2Cl)o1`, the Activity is 88%.
Consider `O=C(O)[C@H]1CNC[C@@H](CN/N=C/c2ccc(-c3ccc(Cl)cc3[N+](=O)[O-])o2)C1` (racemic), for which the Activity amounted to 37%.
Consider `O=Cc1ccc(-c2ccc(Cl)cc2)s1`, for which the Activity turned out to be 107%.
Take `O=C(O)[C@H]1CNC[C@@H](CCN/N=C/c2ccc(-c3ccc(Cl)cc3[N+](=O)[O-])o2)C1` (racemic): the Activity amounted to 60%.
Regarding `O=C(O)[C@H]1CNC[C@@H](CN/N=C/c2csc3ccccc23)C1` (racemic), the Activity amounted to 82%.
With `O=C(O)[C@H]1CNC[C@@H](CN/N=C/c2ccc(-c3ccc(Br)cc3)o2)C1` (racemic), the Activity stood at 59%.
Under `O=Cc1sccc1-c1ccc(F)cc1F` stands 118%; under `O=C(O)[C@H]1CNC[C@@H](CCN/N=C/c2ccc(-c3ccccc3)o2)C1` (racemic), 61%; under `Nc1ncc(-c2ccccc2/C=N/NC[C@@H]2CNC[C@H](C(=O)O)C2)cn1` (racemic), 93%.
Regarding `O=Cc1ccc(-c2cccc3ccccc23)o1`, the Activity was 92%.
As for `COc1cc(C=O)cc(OC)c1O`, the Activity came out at 99%.
Under `COc1cc(F)ccc1-c1ccccc1C=O` stands 101%.
On to `O=C(O)[C@H]1CNC[C@H](CN/N=C/c2ccc(-c3ccc(C(F)(F)F)cc3Cl)o2)C1` (racemic), for which the Activity is greater than 50%.
On to `O=Cc1cccc(-c2ccc(Cl)cc2)c1`, for which the Activity was found to be 108%.
On to `O=Cc1ccccc1-c1ccc(F)cc1F`, for which the Activity came out at 97%.
Regarding `O=C(O)[C@H]1CNC[C@@H](CN/N=C/c2ccc(-c3cccc(Cl)c3)o2)C1` (racemic), the Activity was 46%.
Regarding `O=Cc1ccc(-c2ccc(F)c(C(F)(F)F)c2)o1`, the Activity worked out at 99%.
For `O=Cc1ccc(-c2ccc(C(F)(F)F)cc2Cl)o1`, the Activity was determined as 98%.
Turning to `Cc1ccc(-c2ccsc2/C=N/NC[C@@H]2CNC[C@H](C(=O)O)C2)c(C)c1` (racemic), the Activity turned out to be 80%.
In the case of `Cn1c(/C=N/NC[C@@H]2CNC[C@H](C(=O)O)C2)ccc1-c1ccc(Cl)cc1` (racemic), the Activity stood at 87%.
With `Nc1ncc(-c2ccccc2C=O)cn1`, the Activity came to 121%.
Regarding `O=Cc1ccc(-c2cccc(C(F)(F)F)c2)o1`, the Activity was determined as 70%.
Then `O=Cc1ccnc2ccccc12`, with 100%.
As for `O=C(O)[C@H]1CNC[C@@H](CN/N=C/c2ccc(-c3ccccc3)s2)C1` (racemic), the Activity worked out at 55%.
With `O=Cc1ccc(-c2ccccc2OC(F)(F)F)o1`, the Activity turned out to be 88%.
For `O=C(O)[C@H]1CNC[C@@H](CN/N=C/c2sccc2-c2ccc(C(F)(F)F)cc2C(F)(F)F)C1` (racemic), the Activity is 88%.
With `O=C(O)[C@H]1CNC[C@@H](CN/N=C/c2ccc(C#Cc3ccccc3)s2)C1` (racemic), the Activity came to 51%.
In the case of `O=Cc1cnc(N2CCCCC2)nc1`, the Activity was found to be 108%.
Consider `O=C(O)[C@H]1CNC[C@@H](CN/N=C/c2sccc2-c2ccc(Cl)cc2)C1` (racemic), for which the Activity is 80%.
Regarding `O=C(O)[C@H]1CNC[C@@H](CN/N=C/c2cnc(-c3ccc4ccccc4c3)nc2)C1` (racemic), the Activity is 27%.
On to `COc1ccc(F)cc1-c1ccccc1C=O`, for which the Activity was 108%.
`O=Cc1cnc(NCc2ccccc2)nc1`: the Activity was found to be 118%.
